Results published in PubChem BioAssay AID588621 (Sanford-Burnham Center for Chemical Genomics, 2011).
Out of some 360,000 compounds screened, about 890 (0.25%) were called active.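 How the source made its calls: active means inhibition at 20 µM, scaled per plate between control wells, above about 37% (limit read from the data); inactive means the rest.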 Shown is part of a subset that was picked to be rich in actives.

Target: Tyrosine-protein phosphatase non-receptor type 5 (Homo sapiens) (UniProt P54829)
Assay: STEP phosphatase inhibitors, primary screen, biochemical, fluorescence intensity, uHTS (AID 588621);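 further: 0% = DMSO with enzyme and substrate and 100% = substrate only without enzyme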
Details: recombinant STEP, OMFP fluorogenic substrate, at 20 µM, hits give high values
Method in brief: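 material = STEP tyrosine phosphatase | reagent = fluorogenic phosphatase substrate OMFP at 25 µM final | doses = single compound dose of 20 µM, 1% DMSO final | schedule = 20 min reaction, room temperature, in the dark | measured by = fluorescence, 480/540 nm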

Sequence of Tyrosine-protein phosphatase non-receptor type 5 (Homo sapiens) (P54829 whole entry, looked up): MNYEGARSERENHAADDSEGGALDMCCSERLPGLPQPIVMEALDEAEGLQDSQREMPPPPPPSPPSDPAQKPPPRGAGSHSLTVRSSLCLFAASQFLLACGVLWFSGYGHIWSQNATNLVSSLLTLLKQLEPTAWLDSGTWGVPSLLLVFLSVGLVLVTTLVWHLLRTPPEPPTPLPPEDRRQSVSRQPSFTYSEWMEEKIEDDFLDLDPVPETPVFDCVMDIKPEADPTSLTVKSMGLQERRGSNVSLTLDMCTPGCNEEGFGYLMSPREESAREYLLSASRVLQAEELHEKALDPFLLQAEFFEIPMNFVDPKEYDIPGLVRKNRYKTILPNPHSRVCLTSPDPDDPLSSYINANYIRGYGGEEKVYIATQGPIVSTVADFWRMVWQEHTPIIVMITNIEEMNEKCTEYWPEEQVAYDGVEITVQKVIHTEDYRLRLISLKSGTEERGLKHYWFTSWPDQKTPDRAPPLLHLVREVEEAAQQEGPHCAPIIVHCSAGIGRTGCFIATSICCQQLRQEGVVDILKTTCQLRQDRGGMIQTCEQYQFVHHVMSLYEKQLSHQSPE

Compound	inhibition
O=S(=O)(Nc1ccccc1Cl)c1cccc2nsnc12	52.9% (active)
Cc1nnsc1C(=O)NCc1c(F)cccc1Cl	-0.5% (inactive)
CCc1c(Nc2ccccc2Cl)nc(N)[nH]c1=O	-2.5% (inactive)
O=C(CSc1nnc(COc2ccc(Cl)cc2)n1Cc1ccco1)N1CCNC1=O	-4.2% (inactive)
COCc1c(C(=O)N/N=C(\C)c2ccncc2)nnn1-c1nonc1N	-0.3% (inactive)
CCc1c(C)sc(NC(=O)OC)c1C(=O)N1CCOCC1	10.1% (inactive)
CCCCNC1(C#N)CCN(Cc2ccccc2)CC1	-2.5% (inactive)
S=C(Nc1ccc2c(c1)OCO2)N1CCCC1	-3.3% (inactive)
CCCS(=O)(=O)N1CCCC(C(=O)NCc2ccco2)C1 (stereo not given)	53.8% (active)
COc1ccc(Cc2cc(-c3ccc(F)cc3)n[nH]c2=O)cc1	1.1% (inactive)
CC1CN(C(=O)COC(=O)c2cccc(NS(=O)(=O)c3ccccc3)c2)CC(C)O1 (stereo not given)	0.4% (inactive)
CCCn1c(C2CCCN2c2nc(-c3ccc(C)cc3)cs2)nc2cc(Cl)c(N3CCCCC3)cc21 (stereo not given)	3.4% (inactive)
O=C(CCS(=O)(=O)c1ccc2c(c1)NC(=O)CS2)NCc1ccccc1Cl	1.6% (inactive)
Cc1cc(F)ccc1S(=O)(=O)Nc1ccc(C(=O)N(C)Cc2ccco2)cc1	2.5% (inactive)
Cc1c(CCC(=O)O)c(=O)oc2cc(OCc3ccc(Br)cc3)ccc12	5.4% (inactive)
C/C=C/C(=O)Nc1ccc(N2CCN(c3ccc(C(F)(F)F)cn3)CC2)nc1	78.9% (active)
COc1ccc(/C=N/Nc2ccccc2C(=O)O)cc1	42.5% (active)
CC(=O)c1nc(N2C(=O)C3CC=C(C)CC3C2=O)sc1C (stereo not given)	-0.6% (inactive)
O=C(NCc1ccco1)C1CCCN(S(=O)(=O)c2cnc[nH]2)C1 (stereo not given)	-0.7% (inactive)
O=C(CS(=O)(=O)Cc1ccccc1)Nc1cccnc1	-1.4% (inactive)
COc1ccc(S(=O)(=O)NC(C)C(=O)NCc2ccncc2)cc1Cl (stereo not given)	-1.3% (inactive)
O=C(CCN1C(=O)c2ccncc2C1=O)Nc1cc(F)ccc1F	-2.7% (inactive)
CCc1ccc(NC(=O)CS(=O)CC(=O)NCCCc2ccccc2)cc1 (stereo not given)	41.6% (active)
Cc1ccc(-n2c(SCC(=O)NCc3ccc4c(c3)OCO4)nnc2-c2cccnc2)c(C)c1	-2.7% (inactive)

Compound	inhibition
O=C(O)c1ccc(NS(=O)(=O)c2cccc3nsnc23)cc1	1.7% (inactive)
CCc1cc(-c2nnn(CCC3COCCO3)c2CC)ccc1-c1cn(Cc2ccc3ccccc3c2)nn1 (stereo not given)	2.9% (inactive)
Cc1ccc(-n2c(C)cc(/C=C(\C#N)C(=O)NCC3CCCO3)c2C)cc1 (stereo not given)	0.4% (inactive)
Cc1c(/C=N\NC(=O)c2cc3ccccc3o2)c2ccccc2n1C	-0.5% (inactive)
O=C(N/N=C\c1cccc(Br)c1)c1ccccc1-n1cccc1	-2.3% (inactive)
CSCCC(NC(=O)COc1ccccc1)C(=O)N(C)CC(=O)Nc1ccc(C)cc1 (stereo not given)	-3.9% (inactive)
Cn1ncc(Br)c1C(=O)NC1CCCC1	-1.6% (inactive)
Cc1cc(C(=O)N2CCN(c3ccccn3)CC2)c(C)o1	39.4% (active)
Cc1ccc(-n2c(N)c(C(=O)N3CCOCC3)sc2=S)c(C)c1	5.2% (inactive)
COc1ccc(CN2CCCC(CNC(=O)c3ccc(F)cc3)C2)cc1OC (stereo not given)	0.7% (inactive)
N#Cc1c(-c2ccccc2)nc(SCc2cccc(C(F)(F)F)c2)[nH]c1=O	2.7% (inactive)
COc1ccc(CCN2CC(C(=O)NCCN3CCNC3=O)CCC2=O)cc1 (stereo not given)	-4.2% (inactive)
C/C(=N\OC(=O)c1ccccc1)c1c(C)nc2cc(C)ccn12	-1.4% (inactive)
O=C(NCc1ccccc1)C(c1cccnc1)N(C(=O)c1csnn1)c1ccc(F)cc1 (stereo not given)	2.3% (inactive)
COc1ccc(NC(=O)c2ccco2)cc1NC(=O)c1ccc(C#N)cc1F	-1.6% (inactive)
CCCCC[C@@H]1C=C(C(=O)O)[C@H](c2ccc(C#N)cc2)N1S(=O)(=O)c1ccc(C)cc1	-1.7% (inactive)
CC(O)C(NS(=O)(=O)c1ccc(Cl)cc1)C(=O)OCc1cc([N+](=O)[O-])cc2c1OCOC2 (stereo not given)	-3.7% (inactive)
C=CCO/N=C(\C)c1c(O)c(C)c(-c2ccccc2)n(-c2ccccc2)c1=O	6.7% (inactive)
Nc1nonc1-n1nnc(C(=O)N/N=C/C2CCCCC2)c1-c1ccccc1	-0.5% (inactive)
CNc1[nH]ncc1[N+](=O)[O-]	-1.1% (inactive)
Cc1ccc(S(=O)(=O)NN=C2CC(C)(C)CC(=O)C2(C)C)cc1	-2.2% (inactive)
CCc1cccc(C)c1N(C(=O)Cn1c(CO)nc2ccccc21)C(C)COC (stereo not given)	-4.3% (inactive)
CCOc1ccc(C(CC(=O)O)n2cnnn2)cc1OC (stereo not given)	-2.9% (inactive)
C/C(=N\Nc1ccc(S(N)(=O)=O)cc1[N+](=O)[O-])c1cccs1	97.5% (active)

Compound	inhibition
COc1cc(/C=C/C(=O)OCC(=O)N2CCOCC2)ccc1OCC#N	1.1% (inactive)
CNC(=O)NC(=O)C(OC(=O)c1cccc(S(=O)(=O)N2CCCCC2)c1)c1ccccc1 (stereo not given)	-0.2% (inactive)
Cc1cc(Cl)ccc1NC(=S)N1CCC(C(N)=O)(N2CCCCC2)CC1	-1.3% (inactive)
C=CCc1ccccc1OCC(O)CN1CCN(CCO)CC1 (stereo not given)	-0.9% (inactive)
O=C(CSC(=S)N1CCCCC1)c1c(F)cccc1F	87.8% (active)
COc1ccc(NC(=O)COc2ccc(C(=O)OCC(=O)N(C)C3CCS(=O)(=O)C3)cc2OC)cc1 (stereo not given)	-4.8% (inactive)
O=C(Nc1ccc(N2CCN(C(=O)C3CC3)CC2)cc1)c1cccs1	-1.5% (inactive)
O=C(CCSCCc1ccccn1)Nc1nccs1	-2.2% (inactive)
CCC(=O)c1cc2c(cc1NC(=O)c1cccs1)OCCO2	-2.5% (inactive)
CSc1nnc(C2CCCN(CC(=O)Nc3ccccc3N3CCOCC3)C2)n1C(C)C (stereo not given)	7.7% (inactive)
O=C(COC(=O)c1cc([N+](=O)[O-])ccc1NCc1ccccc1)NC1CCCCC1	0.9% (inactive)
CCNC(=O)C1CCCN(C(=O)c2cc(F)ccc2C)CC1 (stereo not given)	1% (inactive)
O=C(N/N=C/c1coc2ccccc2c1=O)c1cc2ccccc2o1	43.4% (active)
Cc1noc(C)c1CCC(=O)N1CCCC(CO)(Cc2ccccc2)C1 (stereo not given)	-1.7% (inactive)
CCCc1nc(-c2cc3cc(C)ccc3[nH]c2=O)no1	3.2% (inactive)
O=C(COc1ccccc1F)NNC(=O)c1ccc(N2CCCCC2)c([N+](=O)[O-])c1	0.7% (inactive)
Cc1c(NC(=O)C(=O)N/N=C/c2cccs2)c(=O)n(-c2ccccc2)n1C	3.9% (inactive)
C[C@H]1CN([C@@H](C)CO)C(=O)Cc2cc(NS(C)(=O)=O)ccc2O[C@@H]1CN(C)CC1CC1	1.2% (inactive)
Cc1ccc(C(=O)NCC(=O)OCc2nnc(-c3ccccc3)o2)cc1	-0.5% (inactive)
CCc1ccccc1N(CC(=O)NCCSCc1ccco1)S(C)(=O)=O	-1.4% (inactive)
Cc1ccc(F)cc1NC(=O)N1CCCN(c2ccc(C(F)(F)F)cn2)CC1	-0.3% (inactive)
CCOC(=O)C1=C(O)/C(=C/c2ccc(OCC(=O)Nc3ccc(C)cc3)cc2)N=C1C	14.9% (inactive)
CC(=O)c1ccc(NC(=O)CSC(=S)N2CCCC2)cc1	0.8% (inactive)
O=C(Nc1cccnc1)c1cc2cc(Br)ccc2oc1=O	86.4% (active)

Compound	inhibition
Cc1ccnc(NS(=O)(=O)c2ccc(NC(=O)c3ccc(S(=O)(=O)N(C)C)cc3)cc2)n1	10.2% (inactive)
O=C(COC(=O)Cc1ccc(Br)cc1)Nc1c(F)c(F)c(F)c(F)c1F	-0.2% (inactive)
O=C(Nc1ccc(N2CCCC2=O)cc1)c1cncc(Br)c1	-0.3% (inactive)
C=CC1=C(C(=O)O)N2C(=O)[C@@H](NC(=O)/C(=N/OCC(=O)O)c3csc(N)n3)[C@H]2SC1	97.4% (active)
O=C(N/N=C/c1cccc(Br)c1)c1ccc(N2CCCC2=O)cc1	94.9% (active)
Cc1ccc(OCC(=O)Nc2ccc(-c3nc4ncccc4o3)cc2)cc1	54.1% (active)
COc1ccc(NS(=O)(=O)c2cccc3nsnc23)cc1Cl	-1.2% (inactive)
CCCS(=O)(=O)N1CCN=C1SCc1cccc(F)c1	0.3% (inactive)
CCc1ccc(C(=O)CSc2nnc(C)c(=O)[nH]2)cc1	-1% (inactive)
CCOC(=O)c1c(-n2cnnn2)sc(C)c1C	0.1% (inactive)
Cc1ccn2c(=O)nc(SCC(=O)NCc3ccc(F)cc3)nc2c1	0.1% (inactive)
O=S1(=O)CSCS(=O)(=O)C1	2.4% (inactive)
COc1ccc(/C=N/NC(=O)C(C)N(c2ccc(OC)cc2)S(C)(=O)=O)cc1 (stereo not given)	2.2% (inactive)
Cc1cc2nc(C)n(CCCNC(=O)Nc3ccccc3)c2cc1C	-3.8% (inactive)
CCO[C@H]1OC(C(=O)N2CCCCCCC2)=C[C@@H](c2ccc(C(F)(F)F)cc2)[C@@H]1CCCO	0.1% (inactive)
Cc1ccc(OCC(=O)NCCCNC(=O)c2cccnc2)cc1C	2.8% (inactive)
Cc1cc(C)cc(C(=O)OCC(=O)NCCNC(=O)COC(=O)c2cc(C)cc(C)c2)c1	1% (inactive)
O=C(NN=Cc1ccccc1O)NN=Cc1ccccc1O	59.1% (active)
S=C(c1ccc(-c2ccccc2)o1)N1CCCCC1	10% (inactive)
CN1CCN(C(=O)c2ccccc2NC(=O)COc2ccccc2Cl)CC1	-2.4% (inactive)
Cc1ccc(C(=O)N(CC(=O)NC2CCCC2)c2ccc(F)cc2)s1	-0.9% (inactive)
COc1ccc(/C=N/NC(=O)Cn2cc(C(F)(F)F)ccc2=O)cc1	-2.6% (inactive)
Cc1ccc(-c2nnc(-c3ccc(NC(=O)c4cccs4)cc3)o2)cc1	54.4% (active)
